Assay results published in ChEMBL document CHEMBL1143060, “Synthesis and pharmacological investigation of novel 4-benzyl-1-substituted-4H-[1,2,4]triazolo[4,3-a]quinazolin-5-ones as new class of H1-antihistaminic agents” (2007).

What was measured:
Assay type in all cases: functional
Mus musculus [1] = assay: Sedative-hypnotic activity in Swiss Albino mouse assessed as reduction of locomotor activity at 5 mg/kg, po after 2 hrs; design: scale not given: the % may be the effect or the level left
How it was run: (§1)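 Locomotor activity was scored at 1, 2 and 3 h after dosing, and percent reduction in locomotor activity was calculated. Significance versus control was tested by Student's t test. Animals were housed at 45–55% relative humidity on a 12 h light/dark cycle, fed standard feed, and acclimatized for one week before use.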

Mus musculus [2] = assay: Sedative-hypnotic activity in Swiss Albino mouse assessed as reduction of locomotor activity at 5 mg/kg, po after 1 hrs; design: scale not given: the % may be the effect or the level left; how it was run: as §1
Cavia porcellus = assay: Antihistaminic activity in Dunkin-Hartley guinea pig assessed as protection against histamine-induced bronchospasm at 10 mg/kg, po
How it was run: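 Male Dunkin Hartley guinea pigs (250–300 g), fasted 12 h, six per group, dosed orally at 10 mg/kg in 1% CMC. They were then challenged in a closed transparent cage with nebulized histamine aerosol (0.2% aqueous histamine acid chloride, 3 ml). Preconvulsion onset time was recorded, and animals stable >6 min counted as protected. Mean preconvulsion time versus control was expressed as percent protection.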

Mus musculus [3] = assay: Sedative-hypnotic activity in Swiss Albino mouse assessed as reduction of locomotor activity at 5 mg/kg, po after 3 hrs; design: scale not given: the % may be the effect or the level left; how it was run: as §1

| SMILES | Activity (Mus musculus [1]) [%] | Activity (Mus musculus [2]) [%] | Activity (Cavia porcellus) [%] | Activity (Mus musculus [3]) [%] |
| --- | --- | --- | --- | --- |
| O=c1c2ccccc2n2c(CN3CCCCC3)nnc2n1Cc1ccccc1 | 15 | 9 | 73.93 | 8 |
| CCCc1nnc2n(Cc3ccccc3)c(=O)c3ccccc3n12 | 15 | 9 | 73.87 | 11 |
| CCc1nnc2n(Cc3ccccc3)c(=O)c3ccccc3n12 | 12 | 7 | 74.39 | 9 |
| CN(C)CC[C@@H](c1ccccc1)c1ccccn1.O=C(O)/C=C\C(=O)O [PHENIRAMINE MALEATE] | 32 | 37 | 71 | 22 |
| Cc1nnc2n(Cc3ccccc3)c(=O)c3ccccc3n12 | 11 | 6 | 76.08 | 6 |
| O=c1c2ccccc2n2cnnc2n1Cc1ccccc1 | 9 | 6 | 73.99 | 4 |
| O=c1c2ccccc2n2c(CN3CCNCC3)nnc2n1Cc1ccccc1 | 14 | 6 | 74.44 | 8 |
| O=c1c2ccccc2n2c(CCl)nnc2n1Cc1ccccc1 | 7 | 5 | 72.96 | 4 |
| O=c1c2ccccc2n2c(CN3CCOCC3)nnc2n1Cc1ccccc1 | 13 | 7 | 74.1 | 6 |
| CN1CCN(Cc2nnc3n(Cc4ccccc4)c(=O)c4ccccc4n23)CC1 | 17 | 8 | 74.83 | 7 |
| O=c1c2ccccc2n2c(CN3CCCC3)nnc2n1Cc1ccccc1 | 12 | 8 | 73.69 | 8 |
